The source made the active and inactive calls. The calls are words filed in the database; no cut-off is given here.
Tested on: CCRF-CEM
Assay: Cytostatic activity against human CCRF-CEM cells after 72 hrs by MTT assay
Format: functional, cell-based
Outline: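 Cells were seeded at 25,000–30,000 per well and pre-incubated for 24 h at 37°C in 5% CO2. Four-fold compound dilutions were added in duplicate and incubated for 72 h. MTT was added for 1–4 h, and formazan was dissolved in 10% aq SDS (pH 5.5) overnight at 37°C. OD was read at 540 nm. IC50 came from dose-response curves, mean ± SD of eight independent experiments.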
For O=C(N/N=C/c1cc(O)ccc1O)c1ccc2c3c(ccc2c1)N1Cc2c(ccc4cc(C(=O)N/N=C/c5cc(O)ccc5O)ccc24)N(C3)C1, the IC50 was 60 nM.

Tested on: not listed separately
Assay: Metal chelating activity of the compound assessed as formation of Co2+ complex by UV-vis spectrometry
Format: physicochemical
For O=C(N/N=C/c1cc(O)ccc1O)c1ccc2c3c(ccc2c1)N1Cc2c(ccc4cc(C(=O)N/N=C/c5cc(O)ccc5O)ccc24)N(C3)C1, the Activity was “Active”.

Tested on: Nucleic Acid
Assay: Binding affinity to DNA (unknown origin) assessed as DNA intercalation by UV-visible spectrophotometry in presence of Fe3+
Format: nucleic-acid assay
In the case of O=C(N/N=C/c1cc(O)ccc1O)c1ccc2c3c(ccc2c1)N1Cc2c(ccc4cc(C(=O)N/N=C/c5cc(O)ccc5O)ccc24)N(C3)C1, the Activity is reported as “Active”.

Tested on: not listed separately
Assay: Metal chelating activity of the compound assessed as formation of Fe2+ complex by UV-vis spectrometry
Format: physicochemical
For O=C(N/N=C/c1cc(O)ccc1O)c1ccc2c3c(ccc2c1)N1Cc2c(ccc4cc(C(=O)N/N=C/c5cc(O)ccc5O)ccc24)N(C3)C1, the Activity was “Not Active”.

Tested on: not listed separately
Assay: Metal chelating activity of the compound assessed as formation of Ca2+ complex by UV-vis spectrometry
Format: physicochemical
In the case of O=C(N/N=C/c1cc(O)ccc1O)c1ccc2c3c(ccc2c1)N1Cc2c(ccc4cc(C(=O)N/N=C/c5cc(O)ccc5O)ccc24)N(C3)C1, the Activity is reported as “Not Active”.

Tested on: not listed separately
Assay: Metal chelating activity of the compound assessed as formation of Cu2+ complex by UV-vis spectrometry
Format: physicochemical
For O=C(N/N=C/c1cc(O)ccc1O)c1ccc2c3c(ccc2c1)N1Cc2c(ccc4cc(C(=O)N/N=C/c5cc(O)ccc5O)ccc24)N(C3)C1, the Activity was “Active”.

Tested on: BJ
Assay: Selectivity index, ratio of IC50 for human BJ cells to IC50 for human p53-/- HCT116 cells
Format: functional
For O=C(N/N=C/c1cc(O)ccc1O)c1ccc2c3c(ccc2c1)N1Cc2c(ccc4cc(C(=O)N/N=C/c5cc(O)ccc5O)ccc24)N(C3)C1, the “Ratio IC50” value was 29.

Tested on: Candida tropicalis
Assay: Antifungal activity against Candida tropicalis up to 200 uM after 24 to 48 hrs by broth microdilution method
Format: functional, organism-based
With O=C(N/N=C/c1cc(O)ccc1O)c1ccc2c3c(ccc2c1)N1Cc2c(ccc4cc(C(=O)N/N=C/c5cc(O)ccc5O)ccc24)N(C3)C1 the Activity was “inactive”.

Tested on: CCRF-CEM
Assay: Cell cycle arrest in human CCRF-CEM cells assessed as accumulation at S phase at IC50 after 24 hrs by propidium iodide staining-based flow cytometry
Format: functional
Outline: (§1)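 Cells were then fixed in 70% ethanol, washed in hypotonic citrate buffer, treated with RNase (50 µg/mL) and stained with propidium iodide. Flow cytometry used a 488 nm laser. Apoptosis was scored as the percentage of particles with propidium content below G0/G1.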
With O=C(N/N=C/c1cc(O)ccc1O)c1ccc2c3c(ccc2c1)N1Cc2c(ccc4cc(C(=O)N/N=C/c5cc(O)ccc5O)ccc24)N(C3)C1 the Activity was 44.72%.

Tested on: not listed separately
Assay: Metal chelating activity of the compound assessed as formation of Cr3+ complex by UV-vis spectrometry
Format: physicochemical
For O=C(N/N=C/c1cc(O)ccc1O)c1ccc2c3c(ccc2c1)N1Cc2c(ccc4cc(C(=O)N/N=C/c5cc(O)ccc5O)ccc24)N(C3)C1, the Activity was “Not Active”.

Tested on: Pseudomonas aeruginosa
Assay: Antimicrobial activity against multidrug-resistant Pseudomonas aeruginosa A/16575 up to 200 uM after 24 to 48 hrs by broth microdilution method
Format: functional, organism-based
With O=C(N/N=C/c1cc(O)ccc1O)c1ccc2c3c(ccc2c1)N1Cc2c(ccc4cc(C(=O)N/N=C/c5cc(O)ccc5O)ccc24)N(C3)C1 the Activity was “inactive”.

Tested on: Enterococcus faecalis
Assay: Antimicrobial activity against Enterococcus faecalis CCM 4224 up to 200 uM after 24 to 48 hrs by broth microdilution method
Format: functional, organism-based
In the case of O=C(N/N=C/c1cc(O)ccc1O)c1ccc2c3c(ccc2c1)N1Cc2c(ccc4cc(C(=O)N/N=C/c5cc(O)ccc5O)ccc24)N(C3)C1, the Activity is reported as “inactive”.

Tested on: HCT-116
Assay: Selectivity index, ratio of IC50 for human MRC5 cells to IC50 for human HCT116 cells
Format: functional
With O=C(N/N=C/c1cc(O)ccc1O)c1ccc2c3c(ccc2c1)N1Cc2c(ccc4cc(C(=O)N/N=C/c5cc(O)ccc5O)ccc24)N(C3)C1 the “Ratio IC50” value was 9.1.

Tested on: CCRF-CEM
Assay: Induction of apoptosis in human CCRF-CEM cells assessed as inhibition of RNA synthesis at IC50 after 24 hrs by propidium iodide/BrU staining by flow cytometry
Format: functional
Set-up: scale not given: the % may be the effect or the level left
With O=C(N/N=C/c1cc(O)ccc1O)c1ccc2c3c(ccc2c1)N1Cc2c(ccc4cc(C(=O)N/N=C/c5cc(O)ccc5O)ccc24)N(C3)C1 the Activity was 48.47%.

Tested on: Nucleic Acid
Assay: Binding affinity to DNA (unknown origin) assessed as DNA intercalation by UV-visible spectrophotometry in presence of Ni2+
Format: nucleic-acid assay
With O=C(N/N=C/c1cc(O)ccc1O)c1ccc2c3c(ccc2c1)N1Cc2c(ccc4cc(C(=O)N/N=C/c5cc(O)ccc5O)ccc24)N(C3)C1 the Activity was “Active”.

Tested on: Nucleic Acid
Assay: Binding affinity to DNA (unknown origin) assessed as DNA intercalation by UV-visible spectrophotometry in presence of Cu2+
Format: nucleic-acid assay
With O=C(N/N=C/c1cc(O)ccc1O)c1ccc2c3c(ccc2c1)N1Cc2c(ccc4cc(C(=O)N/N=C/c5cc(O)ccc5O)ccc24)N(C3)C1 the Activity was “Active”.

Tested on: A549
Assay: Selectivity index, ratio of IC50 for human BJ cells to IC50 for human A549 cells
Format: functional
For O=C(N/N=C/c1cc(O)ccc1O)c1ccc2c3c(ccc2c1)N1Cc2c(ccc4cc(C(=O)N/N=C/c5cc(O)ccc5O)ccc24)N(C3)C1, the “Ratio IC50” value was 20.9.

Tested on: Candida parapsilosis
Assay: Antifungal activity against Candida parapsilosis up to 200 uM after 24 to 48 hrs by broth microdilution method
Format: functional, organism-based
For O=C(N/N=C/c1cc(O)ccc1O)c1ccc2c3c(ccc2c1)N1Cc2c(ccc4cc(C(=O)N/N=C/c5cc(O)ccc5O)ccc24)N(C3)C1, the Activity was “inactive”.

Tested on: Staphylococcus haemolyticus
Assay: Antimicrobial activity against methicillin-resistant Staphylococcus haemolyticus A1/16568 up to 200 uM after 24 to 48 hrs by broth microdilution method
Format: functional, organism-based
In the case of O=C(N/N=C/c1cc(O)ccc1O)c1ccc2c3c(ccc2c1)N1Cc2c(ccc4cc(C(=O)N/N=C/c5cc(O)ccc5O)ccc24)N(C3)C1, the Activity is reported as “inactive”.

Tested on: not listed separately
Assay: Metal chelating activity of the compound assessed as formation of Mg2+ complex by UV-vis spectrometry
Format: physicochemical
In the case of O=C(N/N=C/c1cc(O)ccc1O)c1ccc2c3c(ccc2c1)N1Cc2c(ccc4cc(C(=O)N/N=C/c5cc(O)ccc5O)ccc24)N(C3)C1, the Activity is reported as “Not Active”.

Tested on: Pseudomonas aeruginosa
Assay: Antimicrobial activity against Pseudomonas aeruginosa CCM 395 up to 200 uM after 24 to 48 hrs by broth microdilution method
Format: functional, organism-based
With O=C(N/N=C/c1cc(O)ccc1O)c1ccc2c3c(ccc2c1)N1Cc2c(ccc4cc(C(=O)N/N=C/c5cc(O)ccc5O)ccc24)N(C3)C1 the Activity was “inactive”.

Tested on: CCRF-CEM
Assay: Induction of apoptosis in human CCRF-CEM cells assessed as apoptotic cells at IC50 after 24 hrs by propidium iodide staining-based flow cytometry
Format: functional
Outline: as §1
O=C(N/N=C/c1cc(O)ccc1O)c1ccc2c3c(ccc2c1)N1Cc2c(ccc4cc(C(=O)N/N=C/c5cc(O)ccc5O)ccc24)N(C3)C1 showed an Activity of 3.99%.

Reference: ChEMBL document CHEMBL3400013, “Synthesis and biological activity evaluation of hydrazone derivatives based on a Tröger's base skeleton” (Bioorg Med Chem, 2015)
